Data taken from ChEMBL document CHEMBL5357047, “The development of thymol-isatin hybrids as broad-spectrum antibacterial agents with potent anti-MRSA activity” (RSC Med Chem, 2024).
Values after ≈ are worked out from the molar mass of the structure shown.

Tests used:
Format in all cases: functional
Staphylococcus aureus [1] = assay: Antibacterial activity against Staphylococcus aureus MTCC 740 assessed as inhibition of bacterial growth at 50 uM measured after 48 hrs by agar well diffusion method; conditions: read-out: IZ
Staphylococcus aureus [2] = assay: Antibacterial activity against clinically isolated Staphylococcus aureus RBRJ010 assessed as inhibition of bacterial growth at 50 uM measured after 48 hrs by agar well diffusion method; conditions: read-out: IZ
[3] = system: Staphylococcus epidermidis; assay: Antibacterial activity against Staphylococcus epidermidis MTCC 435 assessed as inhibition of bacterial growth at 50 uM measured after 48 hrs by agar well diffusion method; conditions: read-out: IZ
Staphylococcus aureus [4] = assay: Antibacterial activity against clinically isolated Methicillin-resistant Staphylococcus aureus assessed as inhibition of bacterial growth at 50 uM measured after 48 hrs by agar well diffusion method; conditions: read-out: IZ
Staphylococcus aureus [5] = assay: Antibacterial activity against Methicillin-resistant Staphylococcus aureus ATCC 33591 assessed as inhibition of bacterial growth at 50 uM measured after 48 hrs by agar well diffusion method; conditions: read-out: IZ
Method in brief: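 Agar well diffusion on Mueller Hinton agar seeded with bacteria at 0.5 McFarland. […] Incubated 48 h at 37 °C aerobically; zone of inhibition diameter (mm) measured. Triplicate.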

Enterococcus faecalis [6] = assay: Antibacterial activity against Enterococcus faecalis MTCC 439 assessed as inhibition of bacterial growth at 50 uM measured after 48 hrs by agar well diffusion method; conditions: read-out: IZ
Enterococcus faecalis [7] = assay: Antibacterial activity against clinically isolated Enterococcus faecalis RBRJ015 assessed as inhibition of bacterial growth at 50 uM measured after 48 hrs by agar well diffusion method; conditions: read-out: IZ
Klebsiella pneumoniae [8] = assay: Antibacterial activity against Klebsiella pneumoniae MTCC 109 assessed as inhibition of bacterial growth at 50 uM measured after 48 hrs by agar well diffusion method; conditions: read-out: IZ
Klebsiella pneumoniae [9] = assay: Antibacterial activity against clinically isolated Klebsiella pneumoniae RBRJ019 assessed as inhibition of bacterial growth at 50 uM measured after 48 hrs by agar well diffusion method; conditions: read-out: IZ
Klebsiella pneumoniae [10] = assay: Antibacterial activity against clinically isolated Klebsiella pneumoniae RBRJ024 assessed as inhibition of bacterial growth at 50 uM measured after 48 hrs by agar well diffusion method; conditions: read-out: IZ
Escherichia coli [11] = assay: Antibacterial activity against Escherichia coli MTCC 119 assessed as inhibition of bacterial growth at 50 uM measured after 48 hrs by agar well diffusion method; conditions: read-out: IZ
Escherichia coli [12] = assay: Antibacterial activity against clinically isolated Escherichia coli RBRJ005 assessed as inhibition of bacterial growth at 50 uM measured after 48 hrs by agar well diffusion method; conditions: read-out: IZ
Escherichia coli [13] = assay: Antibacterial activity against clinically isolated Escherichia coli RBRJ013 assessed as inhibition of bacterial growth at 50 uM measured after 48 hrs by agar well diffusion method; conditions: read-out: IZ
Enterobacter cloacae = assay: Antibacterial activity against clinically isolated Enterobacter cloacae RBRJ017 assessed as inhibition of bacterial growth at 50 uM measured after 48 hrs by agar well diffusion method; conditions: read-out: IZ
Acinetobacter baumannii = assay: Antibacterial activity against clinically isolated Acinetobacter baumannii RBRJ027 assessed as inhibition of bacterial growth at 50 uM measured after 48 hrs by agar well diffusion method; conditions: read-out: IZ
Pseudomonas aeruginosa = assay: Antibacterial activity against Pseudomonas aeruginosa MTCC 424 assessed as inhibition of bacterial growth at 50 uM measured after 48 hrs by agar well diffusion method; conditions: read-out: IZ
Staphylococcus aureus [14] = assay: Antibacterial activity against Staphylococcus aureus MTCC 740 assessed as inhibition of bacterial growth measured after 48 hrs by broth microdilution method
Staphylococcus aureus [15] = assay: Bactericidal activity against Staphylococcus aureus MTCC 740 assessed as inhibition of bacterial growth measured after 48 hrs by agar plate method
Method in brief: (§1)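 MBC: aliquots from microdilution wells without colour change subcultured on drug-free Mueller Hinton agar, 48 h at 37 °C aerobically. MBC is the lowest concentration with no visible growth. Triplicate.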

Staphylococcus aureus [16] = assay: Antibacterial activity against clinically isolated Staphylococcus aureus RBRJ010 assessed as inhibition of bacterial growth measured after 48 hrs by broth microdilution method
Staphylococcus aureus [17] = assay: Bactericidal activity against clinically isolated Staphylococcus aureus RBRJ010 assessed as inhibition of bacterial growth measured after 48 hrs by agar plate method
Method in brief: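 MBC: 10 μL from wells showing no INT colour change after broth microdilution subcultured on drug-free Mueller Hinton agar, 48 h at 37 °C aerobically; lowest concentration with no visible growth taken as MBC (μM). Triplicate.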

Staphylococcus aureus [18] = assay: Antibacterial activity against clinically isolated Methicillin-resistant Staphylococcus aureus assessed as inhibition of bacterial growth measured after 48 hrs by broth microdilution method
Staphylococcus aureus [19] = assay: Antibacterial activity against Methicillin-resistant Staphylococcus aureus ATCC 33591 assessed as inhibition of bacterial growth measured after 48 hrs by broth microdilution method
Staphylococcus aureus [20] = assay: Bactericidal activity against clinically isolated Methicillin-resistant Staphylococcus aureus assessed as inhibition of bacterial growth measured after 48 hrs by agar plate method
Staphylococcus aureus [21] = assay: Bactericidal activity against Methicillin-resistant Staphylococcus aureus ATCC 33591 assessed as inhibition of bacterial growth measured after 48 hrs by agar plate method; method in brief: as §1

| SMILES | zone of inhibition at 50 µM (Staphylococcus aureus [1]) [mm] | zone of inhibition at 50 µM (Staphylococcus aureus [2]) [mm] | zone of inhibition at 50 µM [3] [mm] | zone of inhibition at 50 µM (Staphylococcus aureus [4]) [mm] | zone of inhibition at 50 µM (Staphylococcus aureus [5]) [mm] | zone of inhibition at 50 µM (Enterococcus faecalis [6]) [mm] | zone of inhibition at 50 µM (Enterococcus faecalis [7]) [mm] | zone of inhibition at 50 µM (Klebsiella pneumoniae [8]) [mm] | zone of inhibition at 50 µM (Klebsiella pneumoniae [9]) [mm] | zone of inhibition at 50 µM (Klebsiella pneumoniae [10]) [mm] | zone of inhibition at 50 µM (Escherichia coli [11]) [mm] | zone of inhibition at 50 µM (Escherichia coli [12]) [mm] | zone of inhibition at 50 µM (Escherichia coli [13]) [mm] | zone of inhibition at 50 µM (Enterobacter cloacae) [mm] | zone of inhibition at 50 µM (Acinetobacter baumannii) [mm] | zone of inhibition at 50 µM (Pseudomonas aeruginosa) [mm] | MIC (Staphylococcus aureus [14]) [µM] | MBC (Staphylococcus aureus [15]) [µM] | other results |
| --- | --- | --- | --- | --- | --- | --- | --- | --- | --- | --- | --- | --- | --- | --- | --- | --- | --- | --- | --- |
| Cc1ccc(C(C)C)c(OCc2cn(CCN3C(=O)C(=O)c4cc(F)ccc43)nn2)c1 | 20.3 | 19.2 | 17.3 | 16.6 | 15.3 | 15.1 | 19.3 | 15.2 | 14.2 | 13.2 | 13.3 | 14.3 | 14.2 | 14.2 | 11.9 | 14.2 | 62.5 (≈ 26.4 µg/mL) | 125 (≈ 52.8 µg/mL) |  |
| Cc1ccc(C(C)C)c(OCc2cn(CCN3C(=O)C(=O)c4cc(C)ccc43)nn2)c1 | 18.2 | 21.2 | 19.6 | 16.2 | 16 | 14.3 | 16.3 | 16.6 | 15.4 | 15.7 | 17.1 | 12.7 | 11.4 | 14.2 | 12.7 | 11.3 |  |  | MIC (Staphylococcus aureus [16]): 31.2 µM (≈ 13.1 µg/mL); MBC (Staphylococcus aureus [17]): 62.5 µM (≈ 26.2 µg/mL) |
| Cc1ccc(C(C)C)c(OCc2cn(CCCCN3C(=O)C(=O)c4cc(Br)ccc43)nn2)c1 | 18.1 | 11.2 | 14.2 | 13.5 | 13.1 | 10.3 | 13.8 | 13.5 | 11.4 | 10.9 | 11.1 | 11.8 | 11 | 11.1 | 10.7 | 11.3 |  |  |  |
| COc1ccc2c(c1)C(=O)C(=O)N2CCn1cc(COc2cc(C)ccc2C(C)C)nn1 | 16.2 | 20.3 | 16.4 | 15.3 | 15.5 | 15.5 | 11.3 | 15.3 | 14.6 | 14.9 | 16.2 | 11.5 | 11.1 | 13.2 | 11.4 | 11.5 |  |  | MIC (Staphylococcus aureus [16]): 62.5 µM (≈ 27.2 µg/mL); MBC (Staphylococcus aureus [17]): 125 µM (≈ 54.3 µg/mL) |
| Cc1ccc(C(C)C)c(OCc2cn(CCCCN3C(=O)C(=O)c4ccccc43)nn2)c1 | 22.1 | 16.2 | 16.2 | 19.6 | 19 | 13.2 | 17.6 | 15.2 | 14.4 | 15.6 | 16.5 | 13.6 | 11.5 | 12.6 | 11.2 | 13.7 | 15.6 (≈ 6.75 µg/mL) | 31.2 (≈ 13.5 µg/mL) |  |
| Cc1ccc(C(C)C)c(OCc2cn(CCCN3C(=O)C(=O)c4cc(Br)ccc43)nn2)c1 | 21.2 | 19.3 | 17.2 | 21.2 | 21.5 | 12.1 | 12.2 | 14.3 | 13.2 | 13.3 | 14.1 | 15.4 | 15.5 | 14.2 | 11.2 | 11.4 | 31.2 (≈ 15.5 µg/mL) | 62.5 (≈ 31.1 µg/mL) | MIC (Staphylococcus aureus [18]): 31.2 µM (≈ 15.5 µg/mL); MIC (Staphylococcus aureus [19]): 62.5 µM (≈ 31.1 µg/mL); MBC (Staphylococcus aureus [20]): 62.5 µM (≈ 31.1 µg/mL); MBC (Staphylococcus aureus [21]): 125 µM (≈ 62.2 µg/mL) |
| Cc1ccc(C(C)C)c(OCc2cn(CCCN3C(=O)C(=O)c4cc(I)ccc43)nn2)c1 | 20.2 | 19 | 14.2 | 20.2 | 20.5 | 11.7 | 11.1 | 12.3 | 11.3 | 12.7 | 13.2 | 12.3 | 11.2 | 13.7 | 11.5 | 11.6 | 31.2 (≈ 17 µg/mL) | 125 (≈ 68 µg/mL) | MIC (Staphylococcus aureus [18]): 62.5 µM (≈ 34 µg/mL); MIC (Staphylococcus aureus [19]): 62.5 µM (≈ 34 µg/mL); MBC (Staphylococcus aureus [20]): 125 µM (≈ 68 µg/mL); MBC (Staphylococcus aureus [21]): 125 µM (≈ 68 µg/mL) |
